# According to ChEMBL document CHEMBL1129647, “Targeting delavirdine/atevirdine resistant HIV-1: identification of (alkylamino)piperidine-containing bis(heteroaryl)piperazines as broad spectrum HIV-1 reverse transcriptase inhibitors” (J Med Chem, 1996):
# Tests used:
# [1] = molecular target: T1, Human immunodeficiency virus type 1 reverse transcriptase (Human immunodeficiency virus 1, UniProt Q72547, P236L)
# [2] = molecular target: T2, Human immunodeficiency virus type 1 reverse transcriptase (Human immunodeficiency virus 1, UniProt Q72547, Y181C)
# [3] = molecular target: T3, Human immunodeficiency virus type 1 reverse transcriptase (Human immunodeficiency virus 1, UniProt Q72547)
# [4] = Clearance at an iv dose of 15.6 mg/Kg and po dose of 31.2 mg/Kg; format: ADME, organism-based; details: rat, in vivo
# Method in brief: (§1)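 Male Sprague-Dawley rats, fasted, dosed iv and po in a crossover design with a 1 week washout between treatments (N = 3). Compound was given as a solution in propylene glycol/water (80/20, v/v) acidified with a molar excess of methanesulfonic acid. Values are the iv clearance and the absolute oral bioavailability.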
# [5] = Bioavailability at an iv dose of 15.6 mg/Kg and po dose of 31.2 mg/Kg; format: ADME, organism-based; details: rat, in vivo, read-out: Bioavailabiility
# Method in brief: as §1
# [6] = test system: Human immunodeficiency virus 1; assay: Concentration required to inhibit P24 production by 90% against L-697661 of HIV-1 IIIB (Y181C); format: functional
# [7] = test system: Human immunodeficiency virus 1; assay: Concentration required to inhibit P24 production by 90% against U-90,152 of HIV-1 MF (P236L); format: functional
# [8] = Clearance at an iv dose of 15 mg/Kg and po dose of 30 mg/Kg; format: ADME, organism-based; details: in vivo
# Method in brief: as §1
# [9] = Bioavailability (dose 15 mg/kg i.v. and 30 mg/kg p.o.); format: ADME, organism-based; details: in vivo, po
# Method in brief: as §1
# [10] = test system: Human immunodeficiency virus 1; assay: Concentration required to inhibit P24 production by 90% against U-90,152 of HIV-1 IIIB (L100I, M230L); format: functional
# [11] = test system: Human immunodeficiency virus 1; assay: In vitro inhibition of recombinant HIV-1 IIIB mutant P236L; format: functional, organism-based
# [12] = test system: Human immunodeficiency virus 1; assay: In vitro inhibition of recombinant HIV-1 IIIB mutant Y181C; format: functional, organism-based
# [13] = molecular target: T1, Human immunodeficiency virus type 1 reverse transcriptase; assay: Compound was tested for inhibition of HIV-1 P236L reverse transcriptase using dTTP as substrate
# [14] = molecular target: T1, Human immunodeficiency virus type 1 reverse transcriptase; assay: Compound was tested for inhibition of HIV-1 P236L reverse transcriptase using poly(rA)300:oligo(dT)10 as substrate
# [15] = molecular target: T3, Human immunodeficiency virus type 1 reverse transcriptase; assay: Compound was tested for inhibition of HIV-1 WT reverse transcriptase using dTTP as substrate
# [16] = molecular target: T3, Human immunodeficiency virus type 1 reverse transcriptase; assay: Compound was tested for inhibition of HIV-1 WT reverse transcriptase using poly(rA)300:oligo(dT)10 as substrate
# [17] = molecular target: T2, Human immunodeficiency virus type 1 reverse transcriptase; assay: Compound was tested for inhibition of HIV-1 Y181C cell line using poly(rA)300:oligo(dT)10 as substrate
# Method in brief: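 Kinetic inhibition study on homodimeric recombinant HIV-1 RTs (WT, P236L, Y181C), varying dTTP or poly(rA):(dT)10 template:primer. Base assay: 28 °C, 10 min, pH 8.3 Tris-HCl, 10 mM MgCl2, 60 mM NaCl, 2 mM DTT, 0.05% NP-40, [3H]TTP incorporation. TCA-precipitated product collected on glass fibre filters and counted. Ki values derived.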
# [18] = test system: Human immunodeficiency virus 1; assay: In vitro inhibition of recombinant HIV-1 IIIB mutant WT; format: functional, organism-based
# [19] = molecular target: T2, Human immunodeficiency virus type 1 reverse transcriptase; assay: Compound was tested for inhibition of HIV-1 Y181C reverse transcriptase using dTTP as substrate
# [20] = Bioavailability at an iv dose of 15 mg/Kg and po dose of 29.1 mg/Kg; format: ADME, organism-based; details: in vivo, read-out: Bioavailabiility
# Method in brief: as §1
# [21] = test system: Human immunodeficiency virus 1; assay: Concentration required to inhibit P24 production by 90% against L-697,661 of HIV-1IIIB(Y181c); format: functional
# [22] = test system: Human immunodeficiency virus 1; assay: Concentration required to inhibit P24 production by 90% against U-90,152 of HIV-1 MF(P236L); format: functional
SMILES,IC50 [1],IC50 [2],IC50 [3],IC90 [6],IC90 [7],IC90 [10],further results
CC(C)Nc1ccc(Cl)nc1N(C)C1CCN(C(=O)c2cc3cc(NS(C)(=O)=O)ccc3[nH]2)CC1,1700 nM,2130 nM,360 nM,,,,
CC(C)Nc1ccnnc1N(C)C1CCN(C(=O)c2cc3cc(NS(C)(=O)=O)ccc3[nH]2)CC1,4560 nM,1310 nM,740 nM,,,,clearance [4]: 40 mL/min/kg; bioavailability [5]: 0%
CN(c1ncccc1NC1CC1)C1CCN(C(=O)c2cc3cc(NS(C)(=O)=O)ccc3[nH]2)CC1,210 nM,280 nM,90 nM,4400 nM,> 10000 nM,,
CCNc1cccnc1N(CC)C1CCN(C(=O)c2cc3cc(NS(=O)(=O)C(C)C)ccc3[nH]2)CC1,330 nM,660 nM,450 nM,,,,
CCN(c1nc(F)ccc1NC(C)(C)C)C1CCN(C(=O)c2cc3cc(NS(C)(=O)=O)ccc3[nH]2)CC1,1050 nM,1060 nM,730 nM,< 30 nM,220 nM,120 nM,clearance ([8]; rat): 27 mL/min/kg; bioavailability ([9]; rat): 17.1%
CCC(C)(C)Nc1cccnc1N(C)C1CCN(C(=O)c2cc3cc(NS(C)(=O)=O)ccc3[nH]2)CC1,3330 nM,530 nM,350 nM,,,,
CCNc1cccnc1N(CC)C1CCN(C(=O)c2cc3cc(NS(=O)(=O)N4CCN(C)CC4)ccc3[nH]2)CC1,440 nM,1110 nM,240 nM,,,,
CN(c1ncccc1NC1(C)CC1)C1CCN(C(=O)c2cc3cc(NS(C)(=O)=O)ccc3[nH]2)CC1,1450 nM,370 nM,160 nM,2300 nM,> 300 nM,,
CCCN(c1ncccc1NC(C)(C)C)C1CCN(C(=O)c2cc3cc(NS(C)(=O)=O)ccc3[nH]2)CC1,1450 nM,2480 nM,480 nM,30 nM,320 nM,110 nM,
CCN(c1ncccc1NC(C)(C)C)C1CCN(C(=O)c2cc3cc(NC(=O)N4CCN(C)CC4)ccc3[nH]2)CC1,370 nM,610 nM,220 nM,50 nM,160 nM,160 nM,clearance ([8]; rat): 61 mL/min/kg; bioavailability ([9]; rat): 35.1%
CCCN(c1ncccc1NCC)C1CCN(C(=O)c2cc3cc(NS(C)(=O)=O)ccc3[nH]2)CC1,520 nM,950 nM,150 nM,,,,
CCN(c1ncccc1NC(C)(C)C)C1CCN(C(=O)c2cc3cc(NS(=O)(=O)N4CCN(C)CC4)ccc3[nH]2)CC1,1250 nM,1830 nM,790 nM,< 30 nM,340 nM,140 nM,clearance ([8]; rat): 73.7 mL/min/kg; bioavailability ([9]; rat): 32%
CCCNc1cccnc1N(CC)C1CCN(C(=O)c2cc3cc(NS(C)(=O)=O)ccc3[nH]2)CC1,280 nM,450 nM,130 nM,140 nM,400 nM,,
CCNc1cccnc1N(CC)C1CCN(C(=O)c2cc3cc(NS(C)(=O)=O)ccc3[nH]2)CC1,540 nM,880 nM,460 nM,180 nM,310 nM,80 nM,clearance ([8]; rat): 66.6 mL/min/kg; bioavailability ([9]; rat): 2.8%
CCN(c1nc(F)ccc1NC(C)C)C1CCN(C(=O)c2cc3cc(NS(C)(=O)=O)ccc3[nH]2)CC1,540 nM,880 nM,460 nM,140 nM,300 nM,110 nM,
CCNc1cccnc1N(CC)C1CCN(C(=O)c2cc3cc(NC(=O)N4CCN(C)CC4)ccc3[nH]2)CC1,240 nM,1230 nM,140 nM,,,,
CN(c1nc(F)ccc1NC(C)(C)C)C1CCN(C(=O)c2cc3cc(NS(C)(=O)=O)ccc3[nH]2)CC1,1900 nM,720 nM,530 nM,440 nM,2600 nM,1600 nM,

SMILES,IC50 [1],IC50 [2],IC50 [3],IC90 [6],IC90 [7],IC90 [10],further results
CCN(c1ncccc1NC(C)C)C1CCN(C(=O)c2cc3cc(NS(C)(=O)=O)ccc3[nH]2)CC1,200 nM,400 nM,250 nM,,,,
CCN(c1nc(F)ccc1NC(C)(C)C)C1CCN(C(=O)c2cc3cc(NS(=O)(=O)N4CCN(C)CC4)ccc3[nH]2)CC1,1090 nM,2070 nM,830 nM,150 nM,290 nM,290 nM,clearance ([8]; rat): 61 mL/min/kg; bioavailability ([9]; rat): 54%
CC(C)Nc1cccnc1N(C)C1CCN(C(=O)c2cc3ccc(CO)cc3[nH]2)CC1,370 nM,490 nM,170 nM,,,,
CCN(c1ncccc1NC(C)C)C1CCN(C(=O)c2cc3cc(NC(=O)N4CCN(C)CC4)ccc3[nH]2)CC1,180 nM,410 nM,140 nM,50 nM,240 nM,110 nM,clearance ([8]; rat): 50 mL/min/kg; bioavailability ([9]; rat): 21.3%
CCN(c1nc(F)ccc1NC(C)(C)C)C1CCN(C(=O)c2cc3cc(NC(=O)N4CCN(C)CC4)ccc3[nH]2)CC1,,,,130 nM,160 nM,140 nM,clearance [8]: 16 mL/min/kg; bioavailability ([9]; eutheria): 42%; IC50 [11]: 430 nM; IC50 [12]: 790 nM; Ki [13]: 2020 nM; Ki [14]: 1740 nM; Ki [15]: 1260 nM; Ki [16]: 1640 nM; Ki [17]: 3.03 µM; IC50 [18]: 210 nM; Ki [19]: 2550 nM
CCN(c1ncccc1NC(C)C)C1CCN(C(=O)c2cc3cc(NS(=O)(=O)N4CCN(C)CC4)ccc3[nH]2)CC1,570 nM,770 nM,380 nM,170 nM,300 nM,,clearance ([8]; rat): 89 mL/min/kg; bioavailability ([9]; rat): 8%
CN(c1ncccc1NC(C)(C)C)C1CCN(C(=O)c2cc3cc(NS(C)(=O)=O)ccc3[nH]2)CC1,,,,220 nM,5400 nM,830 nM,bioavailability [20]: 44%
CCCN(c1ncccc1NC(C)C)C1CCN(C(=O)c2cc3cc(NC(=O)N4CCN(C)CC4)ccc3[nH]2)CC1,400 nM,860 nM,190 nM,,,,
CC(C)Nc1cccnc1N(C)C1CCN(C(=O)c2cc3ccc(OCCOCCOCCO)cc3[nH]2)CC1,410 nM,770 nM,300 nM,,,,
CN(c1ncccc1NCC1CC1)C1CCN(C(=O)c2cc3cc(NS(C)(=O)=O)ccc3[nH]2)CC1,14600 nM,2910 nM,520 nM,,,,
CCN(c1nc(Cl)ccc1NC(C)(C)C)C1CCN(C(=O)c2cc3cc(NS(C)(=O)=O)ccc3[nH]2)CC1,1520 nM,3000 nM,1020 nM,,,,IC90 [21]: > 300 nM; IC90 [22]: 240 nM
CCNc1cccnc1N(CC)C1CCN(C(=O)c2cc3cc(NS(=O)(=O)CC)ccc3[nH]2)CC1,260 nM,480 nM,400 nM,,,,
CCNc1cccnc1N(C(C)C)C1CCN(C(=O)c2cc3cc(NS(C)(=O)=O)ccc3[nH]2)CC1,2600 nM,3600 nM,380 nM,,,,
CCCN(c1ncccc1NC(C)C)C1CCN(C(=O)c2cc3cc(NS(C)(=O)=O)ccc3[nH]2)CC1,240 nM,610 nM,240 nM,60 nM,220 nM,,
CC(C)Nc1cccnc1N(C1CC1)C1CCN(C(=O)c2cc3ccccc3[nH]2)CC1,590 nM,2310 nM,700 nM,,,,
CCc1cc(NCc2nc3c(Cl)ccc(Cl)c3o2)c(O)nc1C [L-697661],110 nM,> 60000 nM,800 nM,> 10000 nM,430 nM,4000 nM,
